For 25 compounds, inhibition and IC50 results are on record in ChEMBL document CHEMBL1275305, “Synthesis and in vitro study of pseudo-peptide thioureas containing α-aminophosphonate moiety as potential antitumor agents” (Eur J Med Chem, 2010).

pIC50: −log10 of the molar value.

In experiment [1] the test system is PC-3. Briefly: Antitumor activity against human PC3 cells assessed as growth inhibition at 10 uM after 24 hrs by relative to control. The following applies: PC-3, 24 h. The format is functional. The method in brief:
(§1)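 MTT growth-inhibition screen: 2.0×10^4 cells per well incubated with test compound for 24 h at 37 °C under 5% CO2. MTT then added, supernatant discarded and DMSO added. Absorbance read at 595 nm. Three separate experiments, each run in triplicate.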

The next experiment has as its system Bcap37. Briefly: Antitumor activity against human Bcap37 cells assessed as growth inhibition at 10 uM after 24 hrs by relative to control. The experiment is classed as functional. The following applies: Bcap37, 24 h. In outline: as §1
Experiment [2] deals with BGC-823. Kind of experiment: Antitumor activity against human BGC823 cells assessed as growth inhibition at 10 uM after 24 hrs by relative to control. The format is functional. The following applies: BGC-823, 24 h. In outline: as §1
Experiment [3] deals with PC-3. Briefly: Cytotoxicity against human PC3 cells at 1 uM after 72 hrs by relative to control. The format is functional. Particulars: PC-3, 72 h. The method in brief: (§2)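 Cells grown in RPMI 1640 with 10% FBS and plated at 2×10^3 cells/well. Compounds were taken up in DMSO, diluted in medium and given at 1-100 µM for 72 h. Controls received 0.1% DMSO. MTT was read 4 h later as formazan absorbance at 595 nm. % cytotoxicity was blank-corrected against control, IC50 taken at 50% cell survival. Three experiments, each in triplicate.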

Experiment [4] concerns PC-3. Briefly: Cytotoxicity against human PC3 cells at 5 uM after 72 hrs by relative to control. The experiment is classed as functional. Particulars: PC-3, 72 h. In outline:
as §2

The test system of experiment [5] is PC-3. Kind of experiment: Cytotoxicity against human PC3 cells at 10 uM after 72 hrs by relative to control. The experiment is classed as functional. The following applies: PC-3, 72 h. The method in brief:
as §2

For experiment [6], the system named is PC-3. Briefly: Cytotoxicity against human PC3 cells at 20 uM after 72 hrs by relative to control. The experiment is classed as functional. Particulars: PC-3, 72 h. In outline:
as §2

The test system of experiment [7] is PC-3. Kind of experiment: Cytotoxicity against human PC3 cells after 72 hrs by MTT assay. The format is functional, cell-based. The following applies: PC-3, 72 h. The method in brief:
as §2
On the technique in general: Formazan colour is commonly taken as a measure of viable cells.

The subject of experiment [8] is BGC-823. Briefly: Cytotoxicity against human BGC823 cells at 1 uM after 72 hrs by relative to control. The experiment is classed as functional. The following applies: BGC-823, 72 h. The method in brief:
as §2

In experiment [9] the test system is BGC-823. Briefly: Cytotoxicity against human BGC823 cells at 5 uM after 72 hrs by relative to control. The following applies: BGC-823, 72 h. The format is functional. In outline:
as §2

The test system of experiment [10] is BGC-823. Kind of experiment: Cytotoxicity against human BGC823 cells at 10 uM after 72 hrs by relative to control. The experiment is classed as functional. The following applies: BGC-823, 72 h. The method in brief: as §2
Experiment [11] concerns BGC-823. Briefly: Cytotoxicity against human BGC823 cells at 20 uM after 72 hrs by relative to control. The experiment is classed as functional. Particulars: BGC-823, 72 h. In outline:
as §2

In experiment [12] the test system is BGC-823. Kind of experiment: Cytotoxicity against human BGC823 cells after 72 hrs by MTT assay. The experiment is classed as functional, cell-based. The following applies: BGC-823, 72 h. In outline: as §2

For `CCCOP(=O)(OCCC)C(NC(=S)N[C@H](Cc1ccccc1)C(=O)NCc1ccccc1F)c1ccccc1` (stereo partly drawn), the figures for the inhibition at 10 µM in the experiment with PC-3 [1], in the experiment on Bcap37 and with BGC-823 [2] were 30.6%, 17.2% and 11.1%, respectively.
For `CCOP(=O)(OCC)C(NC(=S)N[C@H](Cc1ccccc1)C(=O)NCc1ccc(F)cc1)c1ccccc1` (stereo partly drawn), in that order: 32.4%, 34% and 44.5%.
For `CC(C)OP(=O)(OC(C)C)C(NC(=S)N[C@@H](Cc1ccccc1)C(=O)NCc1ccccc1F)c1ccccc1` (stereo partly drawn), in that order: 26.8%, 44.4% and 47.9%.
Take `CCOP(=O)(OCC)C(NC(=S)N[C@H](Cc1ccccc1)C(=O)NCc1ccccc1)c1ccccc1` (stereo partly drawn): the inhibition – broadly, the relative decrease from the control value, in per cent – at 10 µM turned out to be 56.9% with PC-3 [1], 52.3% in the experiment with Bcap37, 56.9% in the experiment with PC-3 [5] and 55.7% with BGC-823 [2]. The inhibition at 1 µM with PC-3 [3] is 10.4%. Moreover, the inhibition at 5 µM in the experiment with PC-3 [4] came to 21.2%. This compound returned an inhibition at 20 µM in the experiment on PC-3 [6] of 73.8%. In addition, the pIC50 (as a rule, the negative decadic logarithm of the IC50, by convention in mol/L) in the experiment on PC-3 [7] was 4.95.
On to `CCCOP(=O)(OCCC)C(NC(=S)N[C@@H](Cc1ccccc1)C(=O)NCc1ccc(F)cc1)c1ccccc1` (stereo partly drawn), for which the inhibition at 10 µM in the experiment with PC-3 [1] was 56.7%; in the experiment on Bcap37, 24%; in the experiment with PC-3 [5], 28%; in the experiment with BGC-823 [2], 21%. In the experiment with PC-3 [3], this compound displayed an inhibition at 1 µM of 18.1%. This compound came in with an inhibition at 5 µM with PC-3 [4] of 19.8%. Besides, 20 µM produced 51.2% inhibition in the experiment on PC-3 [6]. Further, the pIC50 in the experiment with PC-3 [7] was 4.66.
Consider `CCCCOP(=O)(OCCCC)C(NC(=S)N[C@@H](Cc1ccccc1)C(=O)NCc1ccccc1)c1ccccc1` (stereo partly drawn), for which the inhibition at 10 µM in the experiment with PC-3 [1] stood at 22.8%; in the experiment on Bcap37, 34.5%; with BGC-823 [2], 21.1%.
In the same order, the values of `CCCOP(=O)(OCCC)C(NC(=S)N[C@H](Cc1ccccc1)C(=O)NCc1ccccc1)c1ccccc1` (stereo partly drawn) are 30.8%, 49.1% and 24.4%.
Turning to `CCOP(=O)(OCC)C(NC(=S)N[C@H](Cc1ccccc1)C(=O)NCc1ccccc1F)c1ccccc1` (stereo partly drawn), the inhibition at 10 µM in the experiment with PC-3 [1] came out at 73.1%; in the experiment with Bcap37 it was 70.2%; in the experiment on PC-3 [5] it was 73.1%; with BGC-823 [2], 30.1%. The compound further displayed an inhibition at 1 µM in the experiment with PC-3 [3] of 4.9%. In the experiment with PC-3 [4], this compound gave an inhibition at 5 µM of 45.6%. This compound yielded an inhibition at 20 µM in the experiment with PC-3 [6] of 97.2%. Besides, in the experiment with PC-3 [7], the pIC50 is 5.17.
With `CCCCOP(=O)(OCCCC)C(NC(=S)N[C@@H](Cc1ccccc1)C(=O)NCc1ccc(F)cc1)c1ccccc1` (stereo partly drawn), the inhibition at 10 µM was determined as 19.7% in the experiment on PC-3 [1], 48.4% in the experiment on Bcap37 and 26.1% in the experiment with BGC-823 [2].
Turning to `CC(C)OP(=O)(OC(C)C)C(NC(=S)N[C@H](Cc1ccccc1)C(=O)NCc1ccccc1)c1ccccc1` (stereo partly drawn), the inhibition at 10 µM amounted to 30.5% with PC-3 [1], 22.9% in the experiment with Bcap37 and 29% with BGC-823 [2].
In the same order, the values of `CC(C)OP(=O)(OC(C)C)C(NC(=S)N[C@H](Cc1ccccc1)C(=O)NCc1ccc(F)cc1)c1ccccc1` (stereo partly drawn) are 34.8%, 27% and 20.8%.
For `CCCCOP(=O)(OCCCC)C(NC(=S)N[C@H](Cc1ccccc1)C(=O)NCc1ccccc1)c1ccccc1` (stereo partly drawn), in that order: 21.7%, 46.6% and 22.7%.
Turning to `CCOP(=O)(OCC)C(NC(=S)N[C@@H](Cc1ccccc1)C(=O)NCc1ccc(F)cc1)c1ccccc1` (stereo partly drawn), the inhibition at 10 µM is 27.9% with PC-3 [1], 26.1% in the experiment with Bcap37 and 22.9% in the experiment with BGC-823 [2].
In the same order, the values of `CCOP(=O)(OCC)C(NC(=S)N[C@@H](Cc1ccccc1)C(=O)NCc1ccccc1)c1ccccc1` (stereo partly drawn) are 20.1%, 16.9% and 18.3%.
For `CCCOP(=O)(OCCC)C(NC(=S)N[C@@H](Cc1ccccc1)C(=O)NCc1ccccc1)c1ccccc1` (stereo partly drawn), in that order: 33.5%, 35.4% and 35.7%.
For `CCCOP(=O)(OCCC)C(NC(=S)N[C@@H](Cc1ccccc1)C(=O)NCc1ccccc1F)c1ccccc1` (stereo partly drawn), in that order: 18.1%, 44.7% and 11.1%.
With `CC(C)OP(=O)(OC(C)C)C(NC(=S)N[C@@H](Cc1ccccc1)C(=O)NCc1ccc(F)cc1)c1ccccc1` (stereo partly drawn), the inhibition at 10 µM with PC-3 [1] was 58.6%; in the experiment on Bcap37 it was 53.1%; in the experiment on PC-3 [5] it was 31.4%; with BGC-823 [10], 89.1%; in the experiment on BGC-823 [2], 89.1%. The inhibition at 1 µM is 15.8% in the experiment with PC-3 [3] and 30.6% with BGC-823 [8]. Moreover, the inhibition at 5 µM in the experiment on PC-3 [4] turned out to be 17.3%; in the experiment on BGC-823 [9] it was 70.1%. For the same compound, the inhibition at 20 µM in the experiment with PC-3 [6] worked out at 66.7%; in the experiment with BGC-823 [11], 100%. Moreover, the pIC50 in the experiment with PC-3 [7] was 4.76; in the experiment with BGC-823 [12], 5.33.
In turn, `COc1cccc2c1C(=O)c1c(O)c3c(c(O)c1C2=O)C[C@@](O)(C(=O)CO)C[C@@H]3O[C@H]1C[C@H](N)[C@H](O)[C@H](C)O1` [DOXORUBICIN] came in with an inhibition at 1 µM in the experiment with PC-3 [3] of 36.4%. Besides, at 5 µM the inhibition with PC-3 [4] was 89.4%. Moreover, the inhibition at 10 µM came out at 98% in the experiment on PC-3 [5] and 93.8% with BGC-823 [2]. The same compound yielded an inhibition at 20 µM in the experiment on PC-3 [6] of 100%. Moreover, the negative logarithm of the IC50 (pIC50) with PC-3 [7] is 5.48.
`CCCOP(=O)(OCCC)C(NC(=S)N[C@H](Cc1ccccc1)C(=O)NCc1ccc(F)cc1)c1ccccc1` (stereo partly drawn): the inhibition at 10 µM came to 30.6% with PC-3 [1], 12.6% with Bcap37 and 53.9% in the experiment with BGC-823 [2].
On to `CC(C)OP(=O)(OC(C)C)C(NC(=S)N[C@@H](Cc1ccccc1)C(=O)NCc1ccccc1)c1ccccc1` (stereo partly drawn), for which the inhibition at 10 µM in the experiment on PC-3 [1] worked out at 50.1%; with Bcap37, 24.4%; in the experiment on PC-3 [5], 21.8%; in the experiment on BGC-823 [2], 27.9%. The compound also yielded an inhibition at 1 µM with PC-3 [3] of 2.7%. The compound also came in with an inhibition at 5 µM with PC-3 [4] of 12.8%. For the same compound, the inhibition at 20 µM with PC-3 [6] was 50.1%. The compound also showed a negative-log IC50 (pIC50) in the experiment with PC-3 [7] of 4.71.
In the case of `CCOP(=O)(OCC)C(NC(=S)N[C@@H](Cc1ccccc1)C(=O)NCc1ccccc1F)c1ccccc1` (stereo partly drawn), the inhibition at 10 µM amounted to 19.3% in the experiment on PC-3 [1], 25.9% in the experiment on Bcap37 and 30.1% in the experiment on BGC-823 [2].
Consider `CCCCOP(=O)(OCCCC)C(NC(=S)N[C@@H](Cc1ccccc1)C(=O)NCc1ccccc1F)c1ccccc1` (stereo partly drawn), for which the inhibition at 10 µM in the experiment with PC-3 [1] came to 22.5%; in the experiment on Bcap37, 32.1%; in the experiment with BGC-823 [2], 30.1%.
As to `CCCCOP(=O)(OCCCC)C(NC(=S)N[C@H](Cc1ccccc1)C(=O)NCc1ccccc1F)c1ccccc1` (stereo partly drawn), the inhibition at 10 µM in the experiment on PC-3 [1] turned out to be 18%; in the experiment with Bcap37, 34%; with BGC-823 [2] it was 30.1%.
For `CC(C)OP(=O)(OC(C)C)C(NC(=S)N[C@H](Cc1ccccc1)C(=O)NCc1ccccc1F)c1ccccc1` (stereo partly drawn), in that order: 14.3%, 27.8% and 51.6%.
For `CCCCOP(=O)(OCCCC)C(NC(=S)N[C@H](Cc1ccccc1)C(=O)NCc1ccc(F)cc1)c1ccccc1` (stereo partly drawn), in that order: 33.6%, 35.8% and 33.2%.
